Here are results for 38 molecules from ChEMBL document CHEMBL1127564, “Studies on neurokinin antagonists. 4. Synthesis and structure-activity relationships of novel dipeptide substance P antagonists: N2-[(4R)-4-hydroxy-1-[(1-methyl-1H-indol-3-yl)carbonyl]-L-prolyl]-N- methyl-N-(phenylmethyl)-3-(2-naphthyl)-L-alaninamide and its related compounds” (J Med Chem, 1994).

One assay concerns the target Substance-P receptor (Cavia porcellus, UniProt P30547). The assay is described as follows: In vitro binding affinity against substance P receptor using [3H]SP as radioligand in guinea pig lung membrane. The class given is cell membranes. Put shortly: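 Guinea pig lung membranes incubated with 1 nM [3H]SP, with or without test compound, 0.5 h at 4 °C in 50 mM Tris-HCl pH 7.5, 5 mM MnCl2, 0.02% BSA, chymostatin, leupeptin, bacitracin. Filtered on glass-fibre filters, radioactivity counted by scintillation. Specific binding defined as that displaced by 5 μM unlabeled SP. IC50 estimated from the displacement curve. Duplicate assays, usually a single experiment.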

Assay [1] has as its system Cavia porcellus. The assay is described as follows: In vivo inhibitory activity against airway edema induced by Substance P at a dose 100 mg/kg administered orally. The class given is functional. The conditions noted are these: route oral. Put shortly: (§1)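 Male Hartley guinea pigs dosed orally with drug in DMSO solution, or with vehicle, 30 min before intravenous SP (1.3 μg/kg) given with Evans Blue (20 mg/kg) and heparin (200 IU/kg). Trachea and main bronchi removed 10 min after challenge; dye extracted and read at 620 nm. Percent inhibition of edema reported, two animals per experiment.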

Assay [2] concerns Cavia porcellus. The assay is described as follows: In vivo inhibitory activity against airway edema induced by Substance P at a dose 10 mg/kg administered orally. The class given is functional. The conditions noted are these: route oral. Summed up: as §1

Chain of Substance-P receptor (P30547 whole entry): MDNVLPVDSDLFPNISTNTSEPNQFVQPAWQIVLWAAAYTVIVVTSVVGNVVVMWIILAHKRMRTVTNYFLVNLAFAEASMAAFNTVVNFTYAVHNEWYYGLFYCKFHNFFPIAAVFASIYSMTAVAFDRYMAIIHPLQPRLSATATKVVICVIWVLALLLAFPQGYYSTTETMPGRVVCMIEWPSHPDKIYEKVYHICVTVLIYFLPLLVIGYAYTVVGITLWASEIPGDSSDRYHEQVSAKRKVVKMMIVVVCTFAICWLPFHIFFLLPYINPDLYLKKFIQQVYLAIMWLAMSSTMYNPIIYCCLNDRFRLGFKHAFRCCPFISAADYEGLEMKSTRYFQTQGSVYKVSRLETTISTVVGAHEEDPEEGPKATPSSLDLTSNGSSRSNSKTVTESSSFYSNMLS

`CN(Cc1ccccc1)C(=O)[C@@H](Cc1ccc2c(c1)OCCO2)NC(=O)C1C[C@@H](O)CN1C(=O)c1cn(C)c2ccccc12` (stereo not given in full): the half-maximal inhibitory concentration (IC50) (usually the concentration needed to halve the response being measured) at Substance-P receptor (read-out: IC50) is 1.1 nM. Also, the inhibition in vivo (in general, the share of the control response that was lost under treatment) at 100 mg/kg in the assay on Cavia porcellus [1] was determined as 1%. Turning to `CN(Cc1ccccc1)C(=O)[C@@H](Cc1ccccc1)NC(=O)[C@H]1CCCN1C(=O)c1c[nH]c2ccccc12`, the half-maximal inhibitory concentration (IC50) result on Substance-P receptor is “Not Active”. Consider `CN(Cc1ccccc1)C(=O)[C@@H](Cc1ccccc1)NC(=O)C(CO)NC(=O)c1c[nH]c2ccccc12` (stereo not given in full), for which, on Substance-P receptor (read-out: IC50), the IC50 stood at 11 nM. On the same count and under the same terms, with `CN(Cc1ccccc1)C(=O)[C@@H](Cc1ccccc1)NC(=O)C1CCN1C(=O)c1c[nH]c2ccccc12` (stereo not given in full) the figure was 8 nM.

For the molecule `Cc1ccc2cc(C[C@@H](NC(=O)C3C[C@@H](O)CN3C(=O)c3cn(C)c4ccccc34)C(=O)N(C)Cc3ccccc3)ccc2c1` (stereo not given in full), the half-maximal inhibitory concentration (IC50) on Substance-P receptor turned out to be 23 nM. In addition, the inhibition in vivo at 100 mg/kg in the assay on Cavia porcellus [1] stood at 28%. Regarding `CN(Cc1ccccc1)C(=O)[C@@H](Cc1ccc(NS(C)(=O)=O)cc1)NC(=O)C1C[C@@H](O)CN1C(=O)c1cn(C)c2ccccc12` (stereo not given in full), the 50% inhibitory concentration (IC50) at Substance-P receptor (read-out: IC50) came out at 25.3 nM. The molecule also gave an inhibition in vivo at 100 mg/kg with Cavia porcellus [1] of 0%. In the case of `CN(Cc1ccccc1)C(=O)[C@@H](Cc1ccccc1)NC(=O)C(CCCCN)NC(=O)c1c[nH]c2ccccc12` (stereo not given in full), the 50% inhibitory concentration (IC50) at Substance-P receptor (read-out: IC50) is 14 nM. `CN(Cc1ccccc1)C(=O)[C@@H](Cc1ccc2ccccc2c1)NC(=O)C1C[C@@H](O)CN1C(=O)c1cn(C)c2ccccc12` (stereo not given in full) registered an inhibition in vivo at 10 mg/kg with Cavia porcellus [2] of 86%. At Substance-P receptor (read-out: IC50), the IC50 is 1.7 nM. Further, in the assay on Cavia porcellus [1], the inhibition in vivo at 100 mg/kg worked out at 94%. For `CN(Cc1ccccc1)C(=O)[C@@H](Cc1ccc2cc(Cl)ccc2c1)NC(=O)C1C[C@@H](O)CN1C(=O)c1cn(C)c2ccccc12` (stereo not given in full), the concentration for half-maximal inhibition (IC50) at Substance-P receptor (read-out: IC50) was 27.3 nM. `CN(Cc1ccccc1)C(=O)[C@@H](Cc1csc2ccccc12)NC(=O)C1C[C@@H](O)CN1C(=O)c1cn(C)c2ccccc12` (stereo not given in full) registered an inhibition in vivo at 10 mg/kg in the assay on Cavia porcellus [2] of 34%. Further, the concentration for half-maximal inhibition (IC50) at Substance-P receptor (read-out: IC50) was 10.3 nM. The inhibition in vivo at 100 mg/kg in the assay on Cavia porcellus [1] amounted to 99%. For the molecule `CN(C)CCn1cc(C(=O)N2C[C@H](O)CC2C(=O)N[C@H](Cc2ccccc2)C(=O)N(C)Cc2ccccc2)c2ccccc21` (stereo not given in full), the inhibition in vivo at 10 mg/kg with Cavia porcellus [2] is 2%. Further, the half-maximal inhibitory concentration (IC50) at Substance-P receptor (read-out: IC50) came out at 3.5 nM.

In the case of `CN(Cc1ccccc1)C(=O)[C@@H](Cc1ccccc1)NC(=O)C(CC(N)=O)NC(=O)c1c[nH]c2ccccc12` (stereo not given in full), the IC50 on Substance-P receptor (read-out: IC50) amounted to 9 nM. `CN(Cc1ccccc1)C(=O)[C@@H](Cc1ccc2c(c1)CCCC2)NC(=O)C1C[C@@H](O)CN1C(=O)c1cn(C)c2ccccc12` (stereo not given in full) showed an inhibition in vivo at 10 mg/kg in the assay on Cavia porcellus [2] of 69%. Also, the half-maximal inhibitory concentration (IC50) at Substance-P receptor (read-out: IC50) came out at 11.6 nM. In the assay with Cavia porcellus [1], this molecule had an inhibition in vivo at 100 mg/kg of 87%.

For the molecule `CN(Cc1ccccc1)C(=O)[C@@H](Cc1ccccc1F)NC(=O)C1C[C@@H](O)CN1C(=O)c1cn(C)c2ccccc12` (stereo not given in full), the half-inhibitory concentration (IC50) at Substance-P receptor (read-out: IC50) was determined as 14 nM. In addition, 100 mg/kg produced 35% inhibition in vivo in the assay with Cavia porcellus [1]. Molecule `COc1ccc(C[C@@H](NC(=O)C2C[C@@H](O)CN2C(=O)c2cn(C)c3ccccc23)C(=O)N(C)Cc2ccccc2)cc1` (stereo not given in full) displayed an inhibition in vivo at 10 mg/kg in the assay with Cavia porcellus [2] of 29%. For the same molecule, at Substance-P receptor (read-out: IC50), the half-inhibitory concentration (IC50) was found to be 7.6 nM. Besides, in the assay on Cavia porcellus [1], the inhibition in vivo at 100 mg/kg turned out to be 91%.

`CN(Cc1ccccc1)C(=O)[C@@H](Cc1ccccc1)NC(=O)C1C[C@@H](O)CN1C(=O)c1cn(CC(=O)O)c2ccccc12` (stereo not given in full): at Substance-P receptor (read-out: IC50), the concentration for half-maximal inhibition (IC50) was found to be 49.7 nM. On the same count and under the same terms, with `CN(Cc1ccccc1)C(=O)[C@@H](Cc1ccccc1)NC(=O)C1CCCN1C(=O)c1c[nH]c2ccccc12` (stereo not given in full) the figure was 5.4 nM. Take `CN(Cc1ccccc1)C(=O)[C@@H](Cc1ccccc1)NC(=O)C1C[C@@H](O)CN1C(=O)/C=C/c1ccccc1` (stereo not given in full): the inhibition in vivo at 10 mg/kg with Cavia porcellus [2] was 47%. Moreover, the IC50 at Substance-P receptor (read-out: IC50) amounted to 9 nM. As to `CN(Cc1ccccc1)C(=O)[C@@H](Cc1ccc(O)cc1)NC(=O)C1C[C@@H](O)CN1C(=O)c1cn(C)c2ccccc12` (stereo not given in full), the 50% inhibitory concentration (IC50) at Substance-P receptor was 1.8 nM. Moreover, testing at 100 mg/kg in the assay on Cavia porcellus [1] gave an inhibition in vivo of 11%. The corresponding values for `CN(Cc1ccccc1)C(=O)[C@@H](Cc1cccc(F)c1)NC(=O)C1C[C@@H](O)CN1C(=O)c1cn(C)c2ccccc12` (stereo not given in full) are 9.2 nM and 85%. `CC(C)n1cc(C(=O)N2C[C@H](O)CC2C(=O)N[C@H](Cc2ccccc2)C(=O)N(C)Cc2ccccc2)c2ccccc21` (stereo not given in full) gave an inhibition in vivo at 10 mg/kg in the assay with Cavia porcellus [2] of 48%. In addition, the IC50 on Substance-P receptor (read-out: IC50) was found to be 15.9 nM. Take `CN(Cc1ccccc1)C(=O)[C@@H](Cc1ccc(F)cc1)NC(=O)C1C[C@@H](O)CN1C(=O)c1cn(C)c2ccccc12` (stereo not given in full): 10 mg/kg produced 30% inhibition in vivo in the assay on Cavia porcellus [2]. For the same molecule, the IC50 at Substance-P receptor stood at 4.3 nM. In the assay on Cavia porcellus [1], this molecule gave an inhibition in vivo at 100 mg/kg of 96%.

`CN(Cc1ccccc1)C(=O)[C@@H](Cc1ccccc1)NC(=O)C1CCC(O)CN1C(=O)c1c[nH]c2ccccc12` (stereo not given in full): on Substance-P receptor (read-out: IC50), the half-maximal inhibitory concentration (IC50) was 289 nM. Regarding `CN(Cc1ccccc1)C(=O)[C@@H](Cc1ccc(C(F)(F)F)cc1)NC(=O)C1C[C@@H](O)CN1C(=O)c1cn(C)c2ccccc12` (stereo not given in full), in the assay with Cavia porcellus [2], the inhibition in vivo at 10 mg/kg amounted to 83%. The molecule also had an IC50 on Substance-P receptor of 4.9 nM. The inhibition in vivo at 100 mg/kg in the assay on Cavia porcellus [1] came to 94%. As to `CN(Cc1ccccc1)C(=O)[C@@H](Cc1ccc([N+](=O)[O-])cc1)NC(=O)C1C[C@@H](O)CN1C(=O)c1cn(C)c2ccccc12` (stereo not given in full), in the assay on Cavia porcellus [2], the inhibition in vivo at 10 mg/kg was 19%. In addition, at Substance-P receptor (read-out: IC50), the 50% inhibitory concentration (IC50) was 7 nM. For the same molecule, the inhibition in vivo at 100 mg/kg with Cavia porcellus [1] worked out at 39%. Take `CN(Cc1ccccc1)C(=O)[C@@H](Cc1ccccc1)NC(=O)C1C[C@@H](O)CN1C(=O)Cc1ccccc1` (stereo not given in full): the IC50 at Substance-P receptor (read-out: IC50) stood at 139 nM. `CN(Cc1ccccc1)C(=O)C(Cc1ccccc1)NC(=O)C1C[C@@H](O)CN1C(=O)c1c[nH]c2ccccc12` (single isomer, unassigned): on Substance-P receptor (read-out: IC50), the IC50 is 7.4 nM. Moreover, the inhibition in vivo at 100 mg/kg in the assay on Cavia porcellus [1] was 8%.

As to `CN(Cc1ccccc1)C(=O)[C@@H](Cc1ccccc1)NC(=O)C1C[C@@H](O)CN1C(=O)c1cc2ccccc2s1` (stereo not given in full), the inhibition in vivo at 10 mg/kg with Cavia porcellus [2] was 37%. Moreover, at Substance-P receptor (read-out: IC50), the IC50 came to 19.9 nM. Regarding `CN(Cc1ccccc1)C(=O)C(Cc1ccccc1)NC(=O)C1C[C@H](O)CN1C(=O)c1c[nH]c2ccccc12` (single isomer, unassigned), the half-maximal inhibitory concentration (IC50) at Substance-P receptor (read-out: IC50) was 4.6 nM. Molecule `CN(Cc1ccccc1)C(=O)[C@@H](Cc1ccccc1)NC(=O)C1C[C@@H](O)CN1C(=O)c1cn(C)c2ccccc12` (stereo not given in full) showed an inhibition in vivo at 10 mg/kg in the assay with Cavia porcellus [2] of 51%. The molecule further came in with an inhibition in vivo at 100 mg/kg with Cavia porcellus [1] of 75%. As for `CN(Cc1ccccc1)C(=O)[C@@H](Cc1ccc(N)cc1)NC(=O)C1C[C@@H](O)CN1C(=O)c1cn(C)c2ccccc12` (stereo not given in full), the IC50 at Substance-P receptor (read-out: IC50) was 5.4 nM. In addition, the inhibition in vivo at 100 mg/kg with Cavia porcellus [1] worked out at 0%.

For the molecule `CN(Cc1ccccc1)C(=O)[C@@H](Cc1c[nH]c2ccccc12)NC(=O)C1C[C@@H](O)CN1C(=O)c1cn(C)c2ccccc12` (stereo not given in full), the concentration for half-maximal inhibition (IC50) at Substance-P receptor (read-out: IC50) amounted to 1.7 nM. Also, the inhibition in vivo at 100 mg/kg in the assay on Cavia porcellus [1] is 7%.

With `CN(Cc1ccccc1)C(=O)[C@@H](Cc1ccccc1)NC(=O)C1C[C@@H](O)CN1C(=O)CCc1ccccc1` (stereo not given in full), in the assay with Cavia porcellus [2], 10 mg/kg produced 4% inhibition in vivo. Moreover, on Substance-P receptor (read-out: IC50), the half-maximal inhibitory concentration (IC50) was determined as 14 nM. In turn, `CN(Cc1ccccc1)C(=O)[C@@H](Cc1cccc(C(F)(F)F)c1)NC(=O)C1C[C@@H](O)CN1C(=O)c1cn(C)c2ccccc12` (stereo not given in full) had an IC50 at Substance-P receptor of 3.5 nM. In the assay on Cavia porcellus [1], the inhibition in vivo at 100 mg/kg amounted to 66%.

At Substance-P receptor, `CN(Cc1ccccc1)C(=O)[C@@H](Cc1ccccc1)NC(=O)C1C[C@@H](O)CN1C(=O)CCCc1ccccc1` (stereo not given in full) yielded a 50% inhibitory concentration (IC50) of 32 nM.

Regarding `CN(Cc1ccccc1)C(=O)[C@@H](Cc1cn(C=O)c2ccccc12)NC(=O)C1C[C@@H](O)CN1C(=O)c1cn(C)c2ccccc12` (stereo not given in full), the IC50 on Substance-P receptor (read-out: IC50) came out at 3.5 nM. The inhibition in vivo at 100 mg/kg in the assay with Cavia porcellus [1] is 21%. Take `CN(Cc1ccccc1)C(=O)[C@@H](Cc1ccccc1)NC(=O)C(CC(=O)O)NC(=O)c1c[nH]c2ccccc12` (stereo not given in full): the IC50 result at Substance-P receptor is given as “Not Active”.

In turn, `CN(Cc1ccccc1)C(=O)[C@@H](Cc1ccccc1)NC(=O)C1C[C@@H](O)CN1C(=O)c1[nH]nc2ccccc12` (stereo not given in full) displayed an inhibition in vivo at 10 mg/kg in the assay on Cavia porcellus [2] of 0%. Further, the IC50 at Substance-P receptor (read-out: IC50) was found to be 5 nM.
